In ChEMBL document CHEMBL1240409, “Design, synthesis and evaluation of (E)-alpha-benzylthio chalcones as novel inhibitors of BCR-ABL kinase” (Bioorg Med Chem, 2010):

What was measured:
K562 = assay: Growth inhibition of human K562 cells expressing p210Bcr/Abl after 96 hrs by trypan blue exclusion assay; format: functional, cell-based; details: K562, 96 h
Method in brief: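 K562 cells were kept in RPMI with 10% FBS and penicillin–streptomycin at 37 °C under 5% CO2. Cells were seeded at 1 × 10^5 cells/mL with a range of compound concentrations, using DMSO as the negative control. After 96 h, viability was counted by Trypan blue exclusion and expressed as percent of DMSO control to derive GI50.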

DU-145 = assay: Growth inhibition of human DU145 cells after 96 hrs by trypan blue exclusion assay; format: functional; details: DU-145, 96 h

| GI50 (K562) [µM] | GI50 (DU-145) [µM] | Compound |
| --- | --- | --- |
| 50 | 50 | Cc1ccc(CS/C(=C/c2ccc(O)c(O)c2O)C(=O)c2ccc(Cl)cc2)cc1 |
| 1 | 10 | Cc1cc(C)cc(/C=C(/Sc2ccc(Br)cc2)C(=O)c2ccc(Cl)cc2)c1 |
| 1 | 1 | COc1ccc(/C=C(/Sc2ccc(C)cc2)C(=O)c2ccc(Cl)cc2)cc1O |
| 10 | > 100 | CSc1ccc(/C=C(/SCc2ccc(C)cc2)C(=O)c2ccc(Br)cc2)cc1 |
| 25 | 25 | Cc1ccsc1/C=C(\C(=O)c1ccc(Cl)cc1)S(=O)(=O)Cc1ccc(Cl)cc1 |
| 1 | 10 | O=C(/C(=C\c1ccccc1OCc1ccccc1)S(=O)(=O)Cc1ccc(F)cc1)c1ccc(Cl)cc1 |
| 1 | 10 | Cc1ccc(CS/C(=C/c2ccccc2F)C(=O)c2ccc(Cl)cc2)cc1 |
| 1 | 10 | COc1ccc(/C=C(/Sc2ccccc2Cl)C(=O)c2ccc(Cl)cc2)c(OC)c1OC |
| 10 | 10 | COc1ccccc1/C=C(\C(=O)c1ccc([N+](=O)[O-])cc1)S(=O)(=O)Cc1ccc(Cl)cc1 |
| 10 | 10 | O=C(/C(=C\c1ccc(F)cc1C(F)(F)F)SCc1ccc(F)cc1)c1ccc(Br)cc1 |
| 1 | 9 | O=C(/C(=C\c1ccc(Br)cc1)SCc1ccc(F)cc1)c1ccc(Cl)cc1 |
| 10 | 10 | O=C(/C(=C\c1ccc(O)c([N+](=O)[O-])c1)Sc1ccccc1Br)c1ccc(Br)cc1 |
| 50 | 50 | O=C(/C(=C\c1ccccc1OCc1ccccc1)Sc1ccccc1Cl)c1ccccc1Cl |
| 10 | 25 | COc1ccccc1/C=C(/Sc1ccc(C)cc1)C(=O)c1ccc(Cl)cc1 |
| 1 | 1 | O=C(/C(=C\c1ccc([N+](=O)[O-])c(O)c1)SCc1ccc(Br)cc1)c1ccc([N+](=O)[O-])cc1 |
| 10 | 10 | Cc1ccc(S(=O)(=O)/C(=C/c2sccc2C)C(=O)c2ccc(Cl)cc2)cc1 |
| 1 | 10 | O=C(/C(=C\c1ccc(OC(F)(F)F)cc1)Sc1ccc(Br)cc1)c1ccc(Br)cc1 |
| 50 | 50 | Cc1ccc(C(=O)/C(=C\c2ccc(N(C)C)cc2)S(=O)(=O)c2ccc(Cl)cc2)cc1 |
| 1 | 1 | O=C(/C(=C\c1ccccc1OCc1ccccc1)Sc1ccc(F)cc1)c1ccc(Cl)cc1 |

| GI50 (K562) [µM] | GI50 (DU-145) [µM] | Compound |
| --- | --- | --- |
| 1 | 25 | O=C(/C(=C\c1ccc(Cl)cc1)SCc1ccc(Br)cc1)c1ccccc1Cl |
| 1 | 1 | O=C(/C(=C\c1ccc(I)cc1)Sc1ccc(Br)cc1)c1ccc(Br)cc1 |
| 1 | 1 | O=C(/C(=C\c1ccc([N+](=O)[O-])c(O)c1)Sc1ccc(Br)cc1)c1c(F)c(F)c(F)c(F)c1F |
| > 100 | > 100 | Cc1ccc(S/C(=C/c2cnc3ccccc3c2)C(=O)c2ccc(Cl)cc2)cc1 |
| 10 | 10 | CCOc1cc(/C=C(\C(=O)c2ccc(Cl)cc2)S(=O)(=O)Cc2ccc(Cl)cc2)ccc1O |
| 50 | 50 | COc1ccc(S/C(=C/c2ccc(C)s2)C(=O)c2ccc(Cl)cc2)cc1 |
| 10 | 10 | O=C(/C(=C\c1ccc(O)c([N+](=O)[O-])c1)Sc1c(F)c(F)c(F)c(F)c1F)c1ccc(Br)cc1 |
| 10 | 10 | COc1ccc(/C=C(/SCc2ccc(F)cc2)C(=O)c2ccc(Cl)cc2)c(OC)c1OC |
| 10 | 10 | Cc1ccc(S/C(=C/c2ccc[nH]2)C(=O)c2ccc(Cl)cc2)cc1 |
| > 100 | > 100 | Cc1ccc(S/C(=C/c2ccc(N(C)C)cc2)C(=O)c2ccc(Cl)cc2)cc1 |
| 1 | 10 | O=C(/C(=C\c1ccc(O)c([N+](=O)[O-])c1)SCc1ccc(Br)cc1)c1ccc(C(F)(F)F)cc1 |
| 1 | 10 | CCOc1cc(/C=C(\SCc2ccc(Cl)cc2Cl)C(=O)c2ccc(Cl)cc2)ccc1O |
| 9 | 1 | O=C(/C(=C\c1ccc(I)cc1)S(=O)(=O)c1ccc(Br)cc1)c1ccc(Br)cc1 |
| 25 | 25 | Cc1ccsc1/C=C(/SCc1ccc(Cl)cc1)C(=O)c1ccc(Br)cc1 |
| > 100 | > 100 | O=C(/C(=C\c1ccc([N+](=O)[O-])c(O)c1)SCc1ccc(Br)cc1)C1CCNC1 (configuration not stated) |
| 1 | 1 | Cc1ccc(C)c(/C=C(\C(=O)c2ccc(Br)cc2)S(=O)(=O)Cc2ccc(F)cc2)c1 |
| 1 | 10 | Cc1ccc(CS(=O)(=O)/C(=C/c2ccc(S(C)(=O)=O)cc2)C(=O)c2ccc(Br)cc2)cc1 |
| 10 | 10 | Cc1cc(F)ccc1/C=C(/SCc1ccc(F)cc1)C(=O)c1ccc(Br)cc1 |
| 1 | 10 | COc1ccc(/C=C(/SCc2ccc(Cl)cc2)C(=O)c2ccc(Br)cc2)cc1 |

| GI50 (K562) [µM] | GI50 (DU-145) [µM] | Compound |
| --- | --- | --- |
| 10 | 10 | N#Cc1ccc(C(=O)/C(=C\c2ccc(O)c([N+](=O)[O-])c2)SCc2ccc(Br)cc2)cc1 |
| > 100 | > 100 | Cc1ccsc1/C=C(/SCc1ccc(Cl)cc1)C(=O)c1ccc([N+](=O)[O-])cc1 |
| > 100 | 1 | Cc1ccc(S/C(=C/c2ccc(Oc3ccccc3)cc2)C(=O)c2ccc(Br)cc2)cc1 |
| 1 | 1 | Cc1ccc(CS(=O)(=O)/C(=C/c2cccc(Cl)c2Cl)C(=O)c2ccc(Cl)cc2)cc1 |
| 1 | 10 | COc1ccc(/C=C(\C(=O)c2ccc(Cl)cc2)S(=O)(=O)Cc2ccc(Cl)cc2)c(OC)c1OC |
| > 100 | > 100 | COc1ccc(C(=O)/C(=C\c2ccc(Br)cc2)Sc2ccc(F)cc2)cc1 |
| 10 | 50 | COc1ccc(/C=C(/Sc2ccc(C)cc2)C(=O)c2ccc(Br)cc2)cc1 |
| 10 | 10 | O=C(O)c1ccc(C(=O)/C(=C\c2ccccc2F)SCc2ccc(Br)cc2)cc1 |
| 1 | 25 | CSc1ccc(/C=C(/SCc2ccc(Cl)cc2)C(=O)c2ccc(Cl)cc2)cc1 |
| 10 | 25 | CSc1ccc(/C=C(/SCc2ccc(C)cc2)C(=O)c2ccc(Cl)cc2)cc1 |
| 25 | 50 | Cc1ccc(S/C(=C/c2ccc(-c3ccccc3)cc2)C(=O)c2ccc(Cl)cc2)cc1 |
| 8 | 8 | COc1ccc(/C=C(\C(=O)c2ccc(Br)cc2)S(=O)(=O)c2ccc(Br)cc2)c(OC)c1 |
| 10 | 10 | O=C(/C(=C\c1ccc(Br)cc1)S(=O)(=O)c1ccc(Br)cc1)c1ccc(Br)cc1 |
| 10 | 10 | COc1ccc(/C=C(\C(=O)c2ccc(Cl)cc2)S(=O)(=O)c2ccc(Br)cc2)cc1 |
| 1 | 1 | Cc1ccc(S(=O)(=O)/C(=C/c2ccc(Cl)cc2)C(=O)c2ccc(Cl)cc2)cc1 |
| 10 | 10 | Cc1ccc(CS(=O)(=O)/C(=C/c2cc(C)cc(C)c2)C(=O)c2ccc(Cl)cc2)cc1 |
| 10 | 25 | COc1ccc(S(=O)(=O)/C(=C/c2ccc(C)s2)C(=O)c2ccc(Cl)cc2)cc1 |
| 1 | 1 | Cc1ccc(C)c(/C=C(\C(=O)c2ccc(Cl)cc2)S(=O)(=O)c2ccc(Br)cc2)c1 |
